Laboratory results taken from ChEMBL document CHEMBL1158546, “Discovery of novel and potent leukotriene B4 receptor antagonists. Part 1” (J Med Chem, 2010).
Converted amounts (≈) assume the structure as drawn. The source made the active and inactive calls. The calls are words filed in the database; no cut-off is given here.

How the values were obtained:
[1] = Metabolic stability in Beagle dog hepatocytes assessed as compound metabolized after 3 hrs; format: ADME, cell-based, Canis lupus familiaris, Hepatocyte
How it was run: (§1)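 Cryopreserved hepatocytes at 1.5 million cells/mL (pooled human male/female N = 10, male CD1 mouse, SD rat, beagle dog, cyno monkey) were incubated in Leibovitz medium with 1% FBS and 10 μM substrate. Incubation ran 3 h at 37 C with shaking and was stopped with methanol. Cell-free controls used hepatocyte incubation medium. Parent and metabolites were quantified by UV peak area at 232-242 nm, assuming equal extinction coefficients.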

[2] = Metabolic stability in CD1 mouse hepatocytes assessed as compound metabolized after 3 hrs; format: ADME, cell-based, Hepatocyte; how it was run: as §1
[3] = target: T1, Voltage-gated inwardly rectifying potassium channel KCNH2 (Homo sapiens, UniProt Q12809); experiment: Inhibition of human ERG expressed in CHO cells at 3 uM assessed as reduction of current amplitude
T1 sequence (Q12809 whole entry): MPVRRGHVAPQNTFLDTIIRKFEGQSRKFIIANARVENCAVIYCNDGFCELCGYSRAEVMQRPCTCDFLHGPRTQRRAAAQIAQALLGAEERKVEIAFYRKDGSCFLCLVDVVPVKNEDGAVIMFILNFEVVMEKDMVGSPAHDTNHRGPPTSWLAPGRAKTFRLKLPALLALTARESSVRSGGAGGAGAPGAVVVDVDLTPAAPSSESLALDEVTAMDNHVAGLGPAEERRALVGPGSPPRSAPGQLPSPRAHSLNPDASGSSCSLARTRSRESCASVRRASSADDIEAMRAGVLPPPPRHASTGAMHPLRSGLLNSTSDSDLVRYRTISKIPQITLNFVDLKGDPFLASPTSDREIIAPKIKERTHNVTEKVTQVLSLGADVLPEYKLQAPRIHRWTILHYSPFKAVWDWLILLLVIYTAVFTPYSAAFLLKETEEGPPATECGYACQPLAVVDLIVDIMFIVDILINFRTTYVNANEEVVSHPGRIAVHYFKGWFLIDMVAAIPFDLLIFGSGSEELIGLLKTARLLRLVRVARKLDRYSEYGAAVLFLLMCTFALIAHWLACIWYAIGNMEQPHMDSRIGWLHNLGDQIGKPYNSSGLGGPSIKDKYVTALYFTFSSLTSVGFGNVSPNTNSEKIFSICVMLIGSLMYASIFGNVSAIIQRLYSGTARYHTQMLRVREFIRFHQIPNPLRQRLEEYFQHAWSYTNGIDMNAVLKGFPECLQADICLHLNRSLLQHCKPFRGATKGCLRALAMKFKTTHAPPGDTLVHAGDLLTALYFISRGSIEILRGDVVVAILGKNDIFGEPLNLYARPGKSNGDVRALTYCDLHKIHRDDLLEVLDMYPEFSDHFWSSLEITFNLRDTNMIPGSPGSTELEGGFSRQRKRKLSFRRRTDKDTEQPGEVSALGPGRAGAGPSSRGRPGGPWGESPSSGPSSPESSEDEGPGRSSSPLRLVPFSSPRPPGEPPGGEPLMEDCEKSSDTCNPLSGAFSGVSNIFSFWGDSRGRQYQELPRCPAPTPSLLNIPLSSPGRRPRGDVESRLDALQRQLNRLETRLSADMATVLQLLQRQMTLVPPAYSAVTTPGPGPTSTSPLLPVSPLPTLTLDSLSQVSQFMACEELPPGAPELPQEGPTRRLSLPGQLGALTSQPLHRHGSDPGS

[4] = tested on: Hepatocyte; experiment: Metabolic stability in Sprague-Dawley rat hepatocytes assessed as compound metabolized after 3 hrs; format: ADME, cell-based; how it was run: as §1
[5] = Solubility of compound in small intestinal contents in the fed state at pH 5; format: ADME
How it was run: (§2)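 Solubility measured in simulated intestinal fluid at pH 5.0 (fed) or pH 6.5 (fasted), reported in μg/mL.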

[6] = Half life in Sprague-Dawley rat at 5 mg/kg, iv; format: ADME, organism-based; design: dose 5 mg/kg, route intravenous; settings: in vivo
How it was run: (§3)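 Rat single-dose PK, n = 3, with oral dosing at 10 mg/kg and intravenous dosing at 2.5 or 5 mg/kg.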

[7] = tested on: Hepatocyte; experiment: Metabolic stability in human hepatocytes assessed as compound metabolized after 3 hrs; format: ADME, cell-based; how it was run: as §1
[8] = tested on: Rattus norvegicus; experiment: Hepatotoxicity in rat assessed as increase in ALT level at 400 mg/kg, po qd treated for 14 days measured after 5 days relative to control; settings: in vivo, 120 h
[9] = target: Cytochrome P450 2D6 (Homo sapiens, UniProt P10635); experiment: Inhibition of CYP2D6 fluorescence method; format: ADME
Chain of Cytochrome P450 2D6 (P10635 whole entry): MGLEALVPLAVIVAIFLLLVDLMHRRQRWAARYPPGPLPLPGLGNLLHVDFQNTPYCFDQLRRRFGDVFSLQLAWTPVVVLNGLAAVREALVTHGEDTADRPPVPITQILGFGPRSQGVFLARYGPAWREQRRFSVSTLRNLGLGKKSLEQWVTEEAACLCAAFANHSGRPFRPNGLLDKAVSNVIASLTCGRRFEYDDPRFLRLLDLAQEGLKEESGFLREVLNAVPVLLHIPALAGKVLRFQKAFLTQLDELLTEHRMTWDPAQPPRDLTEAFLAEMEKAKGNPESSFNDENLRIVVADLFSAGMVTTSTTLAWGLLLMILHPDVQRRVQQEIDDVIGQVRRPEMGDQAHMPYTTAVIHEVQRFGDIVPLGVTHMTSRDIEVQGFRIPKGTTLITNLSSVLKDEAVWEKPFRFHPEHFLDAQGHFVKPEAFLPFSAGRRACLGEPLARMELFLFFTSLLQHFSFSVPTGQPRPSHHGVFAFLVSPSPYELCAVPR
How it was run: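 High-throughput CYP panel covering 1A2, 2D6, 2C9, 2C19 and 3A4, using fluorogenic substrates. IC50 was determined in μM.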

[10] = Solubility of compound in small intestinal contents in the fasted state at pH 6.5; format: ADME; how it was run: as §2
[11] = tested on: Rattus norvegicus; experiment: Metabolic stability of compound in rat plasma assessed as acylglucuronide isomers formed at 400 mg/kg, po; settings: in vivo
[12] = Metabolic stability of compound assessed as remaining level in cell free assay; format: ADME; how it was run: as §1
[13] = Half life in Sprague-Dawley rat at 10 mg/kg, po; format: ADME, organism-based; design: dose 10 mg/kg, route oral; settings: in vivo; how it was run: as §3
[14] = target: T2, Cytochrome P450 1A2 (Homo sapiens, UniProt P05177); experiment: Inhibition of CYP1A2 by fluorescence method; format: ADME
T2 sequence (P05177 whole entry): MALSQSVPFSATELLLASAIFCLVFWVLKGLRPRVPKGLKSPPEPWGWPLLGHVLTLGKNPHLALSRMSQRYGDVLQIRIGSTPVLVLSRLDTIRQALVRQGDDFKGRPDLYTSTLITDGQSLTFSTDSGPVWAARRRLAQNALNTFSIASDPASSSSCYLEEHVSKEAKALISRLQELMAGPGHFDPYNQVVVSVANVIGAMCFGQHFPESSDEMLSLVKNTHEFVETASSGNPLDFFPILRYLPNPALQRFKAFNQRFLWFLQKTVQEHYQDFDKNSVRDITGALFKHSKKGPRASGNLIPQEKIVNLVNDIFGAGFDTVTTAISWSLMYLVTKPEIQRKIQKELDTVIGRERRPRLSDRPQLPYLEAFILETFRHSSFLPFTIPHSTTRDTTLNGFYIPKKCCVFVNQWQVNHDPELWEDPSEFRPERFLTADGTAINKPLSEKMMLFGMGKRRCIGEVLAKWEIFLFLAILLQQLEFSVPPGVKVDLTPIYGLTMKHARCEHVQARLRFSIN
How it was run: (§4)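 Cytochrome P450 high-throughput panel (1A2, 2D6, 2C9, 2C19, 3A4) using fluorogenic substrates; IC50 reported.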

[15] = tested on: Cynomolgus monkey; experiment: Antiinflammatory activity against ascaris suum antigen-evoked increase in neutrophils at bronchoalveolar lavage in cynomolgus monkey at 10 mg/kg, po after 1 hr treated before LTB4 challenge; format: functional, organism-based; design: dose 10 mg/kg; settings: Macaca fascicularis, in the assay text read “before Ascaris suum antigen challenge” for “before LTB4 challenge”
How it was run: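 Male cynomolgus monkeys (4-10 kg) naturally hypersensitive to Ascaris suum had baseline BAL 24 h before challenge. They were dosed orally with 10 mg/kg in 15% Labrasol in PEG. One hour later, under ketamine/xylazine, they received antigen aerosol for 90 s by endotracheal tube. BAL neutrophil percentage came from 300-cell LeukoStat differentials, with hemocytometer totals. Analysis by two-way ANOVA/Bonferroni; 3-21 animals per group.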

[16] = Metabolic stability in cynomolgus monkey hepatocytes assessed as compound metabolized after 3 hrs; format: ADME, cell-based, Macaca fascicularis, Hepatocyte; how it was run: as §1
[17] = target: Cytochrome P450 2C19 (Homo sapiens, UniProt P33261); experiment: Inhibition of CYP2C19 fluorescence method; format: ADME; how it was run: as §4
Chain of Cytochrome P450 2C19 (P33261 whole entry): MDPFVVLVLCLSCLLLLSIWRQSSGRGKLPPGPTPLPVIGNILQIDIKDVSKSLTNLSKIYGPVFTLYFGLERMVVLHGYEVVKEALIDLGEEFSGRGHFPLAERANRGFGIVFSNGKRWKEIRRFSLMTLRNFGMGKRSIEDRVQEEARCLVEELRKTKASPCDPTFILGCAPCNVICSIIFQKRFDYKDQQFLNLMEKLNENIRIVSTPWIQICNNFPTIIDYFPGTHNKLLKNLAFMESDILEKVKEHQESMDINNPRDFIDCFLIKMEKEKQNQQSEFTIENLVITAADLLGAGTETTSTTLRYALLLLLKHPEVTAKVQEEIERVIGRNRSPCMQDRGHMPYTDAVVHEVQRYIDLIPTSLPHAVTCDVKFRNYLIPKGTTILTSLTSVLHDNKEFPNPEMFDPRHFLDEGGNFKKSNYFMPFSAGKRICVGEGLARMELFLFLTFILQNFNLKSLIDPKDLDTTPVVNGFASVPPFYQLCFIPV

[18] = target: T1, Voltage-gated inwardly rectifying potassium channel KCNH2; experiment: Inhibition of human ERG expressed in CHO cells assessed as reduction of current amplitude
[19] = target: Cytochrome P450 2C9 (Homo sapiens, UniProt P11712); experiment: Inhibition of CYP2C9 by LC/MS method; format: ADME
Chain of Cytochrome P450 2C9 (P11712 whole entry): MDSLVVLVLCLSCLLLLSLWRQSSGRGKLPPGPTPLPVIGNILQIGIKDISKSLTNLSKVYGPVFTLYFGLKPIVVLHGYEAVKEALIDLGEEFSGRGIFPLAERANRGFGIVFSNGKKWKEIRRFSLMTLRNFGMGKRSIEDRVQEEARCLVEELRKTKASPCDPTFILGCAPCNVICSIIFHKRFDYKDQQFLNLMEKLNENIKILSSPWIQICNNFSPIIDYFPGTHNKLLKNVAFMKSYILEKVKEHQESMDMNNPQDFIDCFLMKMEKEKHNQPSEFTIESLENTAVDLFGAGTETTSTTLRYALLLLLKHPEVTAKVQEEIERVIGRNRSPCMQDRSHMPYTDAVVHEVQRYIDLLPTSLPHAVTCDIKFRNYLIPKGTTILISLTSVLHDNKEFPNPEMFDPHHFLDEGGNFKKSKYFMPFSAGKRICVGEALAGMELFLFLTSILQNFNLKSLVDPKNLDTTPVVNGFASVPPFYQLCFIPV

[20] = Lipophilicity, log D of compound at pH 7.4; settings: buffer
[21] = Clearance in Sprague-Dawley rat at 5 mg/kg, iv; format: ADME, organism-based; design: dose 5 mg/kg, route intravenous; settings: in vivo; how it was run: as §3
[22] = Cmax in rat at 40 mg/kg, po qd treated for 14 days; format: ADME, organism-based; design: dose 40 mg/kg, route oral; settings: in vivo
How it was run: (§5)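 Male Han-Wistar rats (200-230 g) dosed orally once daily for 14 days in 2% Klucel LF/0.1% Tween-80 in water, n = 4 per group. Blood was taken from the retro-orbital sinus under isoflurane/O2 anesthesia, and plasma was separated by cold centrifugation and stored at -70 C until analysis. Exposure values refer to day 14.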

[23] = AUC (0 to 24hrs) in rat at 40 mg/kg, po qd treated for 14 days; format: ADME, organism-based; design: time < 24 hr, dose 40 mg/kg, route oral; settings: plasma; how it was run: as §5
[24] = Cmax in rat at 400 mg/kg, po qd treated for 14 days; format: ADME, organism-based; design: dose 400 mg/kg, route oral; settings: in vivo; how it was run: as §5
[25] = AUC(0 to 24hrs) in rat at 400 mg/kg, po qd treated for 14 days; format: ADME, organism-based; design: time < 24 hr, dose 400 mg/kg, route oral; settings: plasma; how it was run: as §5

## O=C(O)CCCOc1cccc(CCCCCCOc2cc(-c3ccsc3)cc(-c3ccc4c(c3)OCO4)c2)c1CCC(=O)O
[1]
  Activity: 27.8%
[2]
  Activity: 16.9%
[3]
  INH: Not Active
[4]
  Activity: 20.4%
[5]
  solubility: 32.9 µg/mL (≈ 52.2 µM)
[6]
  half-life: 2.1 h
[7]
  Activity: 17.3%
[8]
  Activity: 29%
[9]
  IC50: > 7.5 µM
[10]
  solubility: 34.6 µg/mL (≈ 54.9 µM)
[11]
  Stability: 6%
[12]
  Activity: 100%
[13]
  half-life: 2.7 h
[14]
  IC50: > 7.5 µM
[15]
  Activity: Active
[16]
  Activity: 7.7%
[17]
  IC50: > 7.5 µM
[18]
  IC50: > 3 µM
[19]
  IC50: 22.5 µM
[20]
  logD: 2.34
[21]
  clearance: 5.47 mL/min/kg

## O=C(O)CCCOc1cccc(CCCCCCOc2cc(-c3cccc(F)c3)cc(-c3ccc4c(c3)OCO4)c2)c1CCC(=O)O
[22]
  Cmax: 11.3 µg/mL
[23]
  AUC at 24 h: 80.6 µg·h/mL
[6]
  half-life: 2.4 h
[8]
  Activity: 53%
[9]
  IC50: > 7.5 µM
[24]
  Cmax: 124 µg/mL
[13]
  half-life: 3.1 h
[14]
  IC50: > 7.5 µM
[15]
  Activity: Active
[17]
  IC50: > 7.5 µM
[25]
  AUC at 24 h: 1870 µg·h/mL
[21]
  clearance: 11.6 mL/min/kg
